One molecule from ChEMBL document CHEMBL4680118, “Cerpegin-derived furo[3,4-c]pyridine-3,4(1H,5H)-diones enhance cellular response to interferons by de novo pyrimidine biosynthesis inhibition” (Eur J Med Chem, 2020) can be followed below.

Structures are written as SMILES. Active and inactive are the calls of the source. The rule behind the calls is not given here.

Format in all cases: cell-based
Assay [1] deals with T1, Dihydroorotate dehydrogenase (quinone), mitochondrial (Homo sapiens, UniProt Q02127). Description: Inhibition of DHODH in human HEK293 cells assessed as effect on intracellular purine level measured after 24 hrs by HPLC coupled spectrophotometry. An outline of the steps: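 HEK-293 cells plated at 1×10^6 per well, treated 24 h later with compound (80 µM final) or DMSO for 24 h. Pellets deproteinized with 6% perchloric acid, neutralized with Na2CO3, analysed by C18 HPLC at 45°C with ion-pair phosphate/MeOH gradient, detected at 254 nm against reference nucleoside calibration curves. Normalized to viable cell number and DMSO controls.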
T1 sequence (Q02127 whole entry): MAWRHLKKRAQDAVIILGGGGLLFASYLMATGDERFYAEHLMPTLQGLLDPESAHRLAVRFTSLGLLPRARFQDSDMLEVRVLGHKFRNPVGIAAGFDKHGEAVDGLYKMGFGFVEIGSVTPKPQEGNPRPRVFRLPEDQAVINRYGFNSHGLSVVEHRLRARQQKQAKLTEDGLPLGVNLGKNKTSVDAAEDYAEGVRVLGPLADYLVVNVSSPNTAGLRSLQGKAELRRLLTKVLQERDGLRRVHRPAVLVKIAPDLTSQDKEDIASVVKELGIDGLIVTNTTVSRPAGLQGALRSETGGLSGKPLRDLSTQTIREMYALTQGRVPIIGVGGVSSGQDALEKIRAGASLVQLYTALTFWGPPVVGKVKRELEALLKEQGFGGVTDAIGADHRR

Assay [2] addresses T1, Dihydroorotate dehydrogenase (quinone), mitochondrial. Description: Inhibition of DHODH in human HEK-293 cells transfected with ISRE-luciferase reporter gene assessed as increase in IFN-alpha mediated cellular response at 80 uM in presence of uridine measured after 24 hrs by luciferase reporter gene assay. To be noted: HEK293. An outline of the steps: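 ISRE-Luc HEK-293 cells exposed to increasing IFN-α concentrations with DMSO or compound (80 µM), supplemented with uridine (125 µM) or with 3 mM orotate or DHO. Reporter luciferase read after 24 h, normalized to DMSO + IFN-α 250 IU/ml. Means ± SD of three independent experiments; two-way ANOVA.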
In general terms: In a reporter assay the amount or activity of a reporter protein is the signal.

For assay [3] the target is unchanged. Description: Inhibition of DHODH in human HEK293 cells transfected with ISRE-luciferase reporter gene assessed as increase in 250 IU/ml IFN-alpha stimulated IFIT3 mRNA expression at 80 uM measured after 16 hrs by RT-qPCR analysis relative to control. An outline of the steps:
(§1)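 ISRE-Luc HEK cells co-treated with increasing IFN-α concentrations and DMSO or compound (80 µM) for 16 h. Total RNA extracted from 2×10^5 cells with DNase step; qPCR 35 cycles. CT values normalized to RPL13A and unstimulated controls (2^-ΔΔCT), expressed as fold change versus DMSO alone. Three independent experiments; two-way ANOVA with Bonferroni.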

Assay [4] shares this target. Description: Inhibition of DHODH in human HEK293 cells transfected with ISRE-luciferase reporter gene assessed as increase in INFgamma-stimulated cellular response at 80 uM measured after 24 hrs by luciferase reporter gene assay. The gist of the method: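 ISRE-Luc HEK-293 cells were treated with DMSO or compound at 80 μM, with or without recombinant IFN-γ at 150 IU/ml. Firefly luciferase was read 24 h later with Bright-Glo or Britelite, 0.1 s luminescence. Signal was normalized to DMSO + IFN-γ. Values are means ± SD of three independent experiments; two-tailed t-test.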

The target is the same in assay [5]. Put plainly: Inhibition of DHODH in human HEK293 cells assessed as increase in gammaH2AX phosphorylation measured after 24 hrs by immunostaining based flow cytometry. The gist of the method: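 Cells treated 24 h with compound (80 µM), harvested, trypsinized, fixed 30 min in 4% PFA, permeabilized 5 min. Stained with anti-γH2AX mouse monoclonal (1/400) or isotype control, 45 min at 4°C, then Alexa Fluor 488 anti-mouse secondary (1/500) 45 min at 4°C. Analysed by flow cytometry; means ± SD of three independent experiments.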
(Flow cytometry measures light scatter and fluorescence of single cells or particles in a stream.)

Assay [6] shares this target. Put plainly: Inhibition of DHODH in human HEK293 cells transfected with ISRE-luciferase reporter gene assessed as increase in 60 IU/ml IFN-alpha stimulated IFIT1 mRNA expression at 80 uM measured after 16 hrs by RT-qPCR analysis relative to control. The gist of the method:
as §1

The target is the same in assay [7]. Description: Inhibition of DHODH in human HEK293 cells transfected with ISRE-luciferase reporter gene assessed as increase in 30 IU/ml IFN-alpha stimulated IFIT2 mRNA expression at 80 uM measured after 16 hrs by RT-qPCR analysis relative to control. The gist of the method: as §1
For assay [8] the target is unchanged. Put plainly: Inhibition of DHODH in human HEK293 cells transfected with ISRE-luciferase reporter gene assessed as increase in 60 IU/ml IFN-alpha stimulated IFIT2 mRNA expression at 80 uM measured after 16 hrs by RT-qPCR analysis relative to control. An outline of the steps:
as §1

Assay [9] has the same target. Put plainly: Inhibition of DHODH in human HEK293 cells transfected with ISRE-luciferase reporter gene assessed as increase in 60 IU/ml IFN-alpha stimulated IFITM3 mRNA expression at 80 uM measured after 16 hrs by RT-qPCR analysis relative to control. An outline of the steps:
(§2)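 HEK-293 ISRE-Luc cells (DMEM, 10% FCS, 37°C, 5% CO2) were given increasing IFN-α doses together with DMSO or compound at 80 μM, then harvested at 16 h. RNA was extracted from 2×10^5 cells with DNase treatment. Transcripts were run by qPCR for 35 cycles and normalized to RPL13A and to unstimulated controls by 2^-ΔΔCT. Values are fold change versus DMSO; three independent experiments; two-way ANOVA with Bonferroni.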

Assay [10] has the same target. Put plainly: Inhibition of DHODH in human HEK293 cells assessed as increase in 250 IU/ml IFN-alpha stimulated DDX58 mRNA expression at 80 uM measured after 16 hrs by RT-qPCR analysis relative to control. An outline of the steps: as §1
For orientation: Quantitative PCR measures a nucleic acid by following its amplification.

Assay [11] shares this target. Put plainly: Inhibition of DHODH in human HEK293 cells transfected with ISRE-luciferase reporter gene assessed as increase in 30 IU/ml IFN-alpha stimulated IFIT5 mRNA expression at 80 uM measured after 16 hrs by RT-qPCR analysis relative to control. An outline of the steps:
as §1

The target is the same in assay [12]. Description: Inhibition of DHODH in human HEK293 cells transfected with ISRE-luciferase reporter gene assessed as increase in 125 IU/ml IFN-alpha stimulated PKR mRNA expression at 80 uM measured after 16 hrs by RT-qPCR analysis relative to control. The gist of the method: as §1
The target is the same in assay [13]. Put plainly: Inhibition of DHODH in human HEK293 cells transfected with ISRE-luciferase reporter gene assessed as increase in 60 IU/ml IFN-alpha stimulated PML mRNA expression at 80 uM measured after 16 hrs by RT-qPCR analysis relative to control. An outline of the steps:
as §2

The target is the same in assay [14]. Put plainly: Inhibition of DHODH in […] treated with R848 stimulated cell supernatant assessed as increase in IFN-gamma-containing conditioned supernatant-stimulated cellular response at 80 uM measured after 24 hrs by luciferase reporter gene assay. The gist of the method:
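Donor PBMCs were activated for 24 h with R848 at 5 µg/ml, and the supernatants (containing IFN-γ) were collected. HEK-293 ISRE-Luc reporter cells, not PBMCs, were then stimulated with these supernatants diluted 1/8 to 1/64, in the presence of DMSO or compound at 80 μM. Luciferase was read at 24 h and normalized to cells given the 1/8 dilution. Three independent experiments; two-way ANOVA with Bonferroni.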

The target is the same in assay [15]. Description: Inhibition of DHODH in human HEK-293 cells transfected with ISRE-luciferase reporter gene assessed as increase in 150 IU/ml IFN-alpha mediated cellular response at 80 uM in presence of mirin measured after 24 hrs by luciferase reporter gene assay. The conditions noted are these: HEK293. The gist of the method: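 ISRE-Luc HEK-293 cells given IFN-α (150 IU/ml) alone or with test compound (80 µM), with or without the MRE11 inhibitor mirin, ATR inhibitor AZD6738, CHK1 inhibitor PF477736 or P300/CBP inhibitor C636. Firefly luciferase read 24 h later, normalized to IFN-α alone. Means ± SD of at least three independent experiments.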

As for `O=C1OC2(CCCCC2)c2ccn(C3CC3)c(=O)c21`, the outcome in assay [1], in [2] and in [15] was inactive. In addition, the fold change (FC) in assay [3] amounted to 129; in assay [6], 85; in [7] it was 26; in assay [8] it was 61; in assay [9] it was 12; in assay [10], 38. For the same molecule, the fold change (FC) was found to be 3 in [11], 3 in assay [12] and 4 in [13]. Also, the outcome in assay [4], in assay [5] and in assay [14] was Active.
